Measured values pooled from the literature.
Compare with care: the assays were run in different laboratories. Values after ≈ are worked out from the molar mass of the structure shown.

For `COc1ccc([S+]([O-])c2ccccc2)c(OC)c1OC` (stereo not shown), the IC50 was 62.6 µM (Leishmania braziliensis; parasite growth, MTT; 24 h, promastigote).
With `FC1CCN(C2(CNCc3ccc(-c4ccccc4Cl)o3)COC2)C1` (stereo not shown) the viability was 47.4% (GBM6; cell growth or viability; 30 µM, 48 h).
For `CC1=NN(CNC(=O)c2ccccn2)C(=O)C1=NNn1c(-c2ccccc2)nc2ccccc2c1=O`, the MIC was 104 µM (≈ 50 µg/mL) (Trichophyton rubrum; microbial growth, broth dilution).
For `Cc1nc2ccc(-c3ccc(OC(F)(F)F)cc3)cc2c(O)c1C#N`, the IC50 was over 10 µM (HEK293; cell growth or viability).
`CC1=NN(CNc2ccc(C(=O)O)cc2)C(=O)C1=NNn1c(-c2ccccc2)nc2ccccc2c1=O` gave an MIC of 101 µM (≈ 50 µg/mL) (Trichophyton rubrum; microbial growth, broth dilution).
`CN1CCCC(CN2CCN(Cc3ccc(-c4cccc(-c5nc6ccccc6[nH]5)c4)cc3)CC2)C1` (stereo not shown) has an IC50 of over 10 µM (HEK293; cell growth or viability).
For `COc1ccc(-c2ccc(-c3ccc(C(=N)N)nc3)s2)cc1Cl`, the GI50 was 1.67 µM (NCI-H322M; cell growth or viability, SRB).
`Cc1[nH]cc(Br)c(=O)c1-c1ccc(Oc2ccccc2)cc1` has an IC50 of over 10 µM (HEK293; cell growth or viability).
`c1ccc(-c2ccc(CNCC3(N4CCCC4)COC3)o2)cc1` has a viability of 74.2% (T98G; cell growth or viability; 30 µM, 48 h).
`CCCCc1nc2ncccn2c1NC(C)(C)CC(C)(C)C` has an IC50 of 47.8 µM (Leishmania amazonensis; parasite growth, MTT; 72 h, promastigote).
`Cc1ccc(/C=C2/SC(=Nc3ccccc3)NC2=O)c(C)c1` has an IC50 of over 10 µM (HEK293; cell growth or viability).
For `CC(C)(C)CC(C)(C)Nc1c(-c2ccc(Cl)cc2)nc2ncccn12`, the IC50 was 36.4 µM (Leishmania amazonensis; parasite growth, MTT; 72 h, promastigote).
The IC50 of `CCOC(=O)c1cn(CC)c2cc(N3CCCCCC3)c(F)cc2c1=O` is reported as over 10 µM (HEK293; cell growth or viability).
The IC50 of `COc1ccc(S(=O)(=O)c2ccc(C)cc2)c(OC)c1OC` is reported as 91.7 µM (Leishmania braziliensis; parasite growth, MTT; 24 h, promastigote).
The IC50 of `COc1cccc(-c2nc3ncccn3c2NC(C)(C)CC(C)(C)C)c1` is reported as 17 µM (Leishmania amazonensis; parasite growth, MTT; 72 h, promastigote).
`CC(=O)NCN1N=C(C)C(=NNn2c(-c3ccccc3)nc3ccccc3c2=O)C1=O` gave an MIC of 120 µM (≈ 50 µg/mL) (Trichophyton rubrum; microbial growth, broth dilution).
